# In article PMC10692386 (Acta Pharmaceutica Sinica. B, 2023):
# Columns and labels:
# [1] = Cytotoxicity in mock-infected MT-4 cell cultures; format: cell-based; details: human, mock-infected MT-4 cells
# HIV-1 mutant L100I = assay: Anti-HIV-1 efficacy against mutant L100I in MT-4 cells; format: cell-based; details: Human immunodeficiency virus 1, MT4, read-out: EC50 L100I
# Outline: (§1)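 MT-4 cells were infected with HIV-1 RT mutant strains. EC50 was the concentration giving 50% protection against viral cytopathicity, averaged from at least three independent experiments. Cytotoxicity in mock-infected cultures was read by MTT.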
# [2] = system: HIV-1 mutant K103N + Y181C; assay: Anti-HIV-1 efficacy against mutant K103N + Y181C in MT-4 cells; format: cell-based; details: Human immunodeficiency virus 1, MT4, read-out: EC50 K103N + Y181C
# Outline: as §1
# HIV-1 mutant K103N = assay: Anti-HIV-1 efficacy against mutant K103N in MT-4 cells; format: cell-based; details: Human immunodeficiency virus 1, MT4, read-out: EC50 K103N
# Outline: as §1
# WT HIV-1 = assay: Anti-HIV-1 activity in MT-4 cells infected with HIV-1; format: cell-based; details: for EC50: Human immunodeficiency virus 1, MT4; for SI: selectivity index, the ratio of CC50/EC50, WT HIV-1
# WT HIV-1 RT = WT HIV-1 RT (Human immunodeficiency virus type 1 group M subtype B, UniProt P03366); assay: Inhibition of WT HIV-1 RT; format: biochemical
# HIV-1 mutant E138K = assay: Anti-HIV-1 efficacy against mutant E138K in MT-4 cells; format: cell-based; details: Human immunodeficiency virus 1, MT4, read-out: EC50 E138K
# Outline: as §1
# HIV-1 mutant Y181C = assay: Anti-HIV-1 efficacy against mutant Y181C in MT-4 cells; format: cell-based; details: Human immunodeficiency virus 1, MT4, read-out: EC50 Y181C
# Outline: as §1
# HIV-1 mutant Y188L = assay: Anti-HIV-1 efficacy against mutant Y188L in MT-4 cells; format: cell-based; details: Human immunodeficiency virus 1, MT4, read-out: EC50 Y188L
# Outline: as §1
# CYP2C9 = CYP2C9 (Homo sapiens, UniProt P11712); assay: Cytochrome P450 inhibition assay, CYP2C9; format: in vitro ADME
# hERG potassium channels = hERG potassium channels (Homo sapiens, UniProt Q12809); assay: hERG channel Qpatch assay in CHO-hERG cells; format: cell-based
# CYP2C19 = CYP2C19 (Homo sapiens, UniProt P33261); assay: biochemical
# [3] = system: K103N, L100I, E138K, Y181C, and K103N + Y181C; assay: Anti-HIV-1 efficacy against mutant panel; format: cell-based; details: Human immunodeficiency virus 1, read-out: EC50 value range
# Outline: as §1
# CYP2D6 = CYP2D6 (Homo sapiens, UniProt P10635); assay: Cytochrome P450 inhibition assay, CYP2D6; format: in vitro ADME
# Aqueous solubility = format: physicochemical
# Acute toxicity assay = format: in vivo, ICR mice; details: single intragastric administration of 1.2 g/kg
# Outline: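 ICR mice, 24–28 g, aged 5–6 weeks (4 male, 4 female), were randomised into 4 groups. Test compound was given as a single intragastric dose. Body weight, behaviour and coat colour were followed for 14 days. Mice were then euthanised, and kidney, lung, spleen, liver, heart and brain were HE-stained for histology.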
# CYP1A2 = biological target: T1, CYP1A2 (Homo sapiens, UniProt P05177); assay: Cytochrome P450 inhibition assay, CYP1A2; format: in vitro ADME
# T1 sequence (P05177 1-516): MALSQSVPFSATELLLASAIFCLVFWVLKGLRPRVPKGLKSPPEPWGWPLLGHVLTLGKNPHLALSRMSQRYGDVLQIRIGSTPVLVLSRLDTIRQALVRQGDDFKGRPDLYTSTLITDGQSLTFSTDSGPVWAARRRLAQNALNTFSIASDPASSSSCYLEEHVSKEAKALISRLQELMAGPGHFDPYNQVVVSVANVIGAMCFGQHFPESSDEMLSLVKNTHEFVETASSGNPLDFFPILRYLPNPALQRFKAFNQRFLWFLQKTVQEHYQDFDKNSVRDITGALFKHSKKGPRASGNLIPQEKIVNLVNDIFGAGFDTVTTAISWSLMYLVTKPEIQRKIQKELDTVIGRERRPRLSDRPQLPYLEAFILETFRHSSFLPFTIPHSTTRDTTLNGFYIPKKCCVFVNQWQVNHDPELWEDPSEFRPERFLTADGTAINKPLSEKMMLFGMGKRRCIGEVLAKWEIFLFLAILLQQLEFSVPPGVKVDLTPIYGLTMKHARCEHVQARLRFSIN
# CYP3A4 = CYP3A4 (Homo sapiens, UniProt P08684); assay: Cytochrome P450 inhibition assay, CYP3A4; format: in vitro ADME
# [4] = PK study in Sprague-Dawley rats; format: in vivo; details: rat, plasma
# Outline: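 Six SD rats, 180–220 g, were fasted 12 h and randomised into an intravenous arm (1 mg/kg) and an intragastric arm. Blood was drawn from pre-dose to 720 min into heparin, and plasma was stored at −80 °C. Plasma was precipitated with acetonitrile, dried under nitrogen, reconstituted and assayed by HPLC-MS/MS. PK parameters and bioavailability came from concentration–time data.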
# Chain of CYP2D6 (P10635 whole entry): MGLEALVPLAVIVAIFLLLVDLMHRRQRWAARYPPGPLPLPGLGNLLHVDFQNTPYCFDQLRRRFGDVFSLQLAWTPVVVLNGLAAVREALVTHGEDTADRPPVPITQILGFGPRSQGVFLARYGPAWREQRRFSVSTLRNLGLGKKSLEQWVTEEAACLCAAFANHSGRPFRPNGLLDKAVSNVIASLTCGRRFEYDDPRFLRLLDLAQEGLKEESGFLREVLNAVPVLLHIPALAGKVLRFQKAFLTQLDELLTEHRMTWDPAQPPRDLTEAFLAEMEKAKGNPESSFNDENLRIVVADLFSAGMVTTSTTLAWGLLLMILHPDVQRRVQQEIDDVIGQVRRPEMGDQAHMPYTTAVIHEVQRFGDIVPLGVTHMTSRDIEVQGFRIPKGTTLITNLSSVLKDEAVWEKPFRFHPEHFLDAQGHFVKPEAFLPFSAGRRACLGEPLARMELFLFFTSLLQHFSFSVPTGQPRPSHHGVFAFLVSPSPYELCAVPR
# Chain of CYP2C19 (P33261 whole entry): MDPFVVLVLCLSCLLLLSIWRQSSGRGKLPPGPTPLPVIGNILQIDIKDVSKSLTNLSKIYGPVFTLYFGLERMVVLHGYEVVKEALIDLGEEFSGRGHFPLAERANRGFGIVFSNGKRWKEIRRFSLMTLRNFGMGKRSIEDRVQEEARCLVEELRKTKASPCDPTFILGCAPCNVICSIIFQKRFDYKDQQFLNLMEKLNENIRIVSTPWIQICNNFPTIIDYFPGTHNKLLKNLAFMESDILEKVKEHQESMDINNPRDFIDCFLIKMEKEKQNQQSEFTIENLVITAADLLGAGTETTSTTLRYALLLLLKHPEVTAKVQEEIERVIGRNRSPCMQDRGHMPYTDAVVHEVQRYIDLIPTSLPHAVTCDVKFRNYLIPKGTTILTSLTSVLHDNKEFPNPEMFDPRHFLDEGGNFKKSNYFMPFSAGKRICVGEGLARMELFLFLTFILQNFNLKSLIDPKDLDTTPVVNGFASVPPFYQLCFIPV
# Chain of CYP3A4 (P08684 whole entry): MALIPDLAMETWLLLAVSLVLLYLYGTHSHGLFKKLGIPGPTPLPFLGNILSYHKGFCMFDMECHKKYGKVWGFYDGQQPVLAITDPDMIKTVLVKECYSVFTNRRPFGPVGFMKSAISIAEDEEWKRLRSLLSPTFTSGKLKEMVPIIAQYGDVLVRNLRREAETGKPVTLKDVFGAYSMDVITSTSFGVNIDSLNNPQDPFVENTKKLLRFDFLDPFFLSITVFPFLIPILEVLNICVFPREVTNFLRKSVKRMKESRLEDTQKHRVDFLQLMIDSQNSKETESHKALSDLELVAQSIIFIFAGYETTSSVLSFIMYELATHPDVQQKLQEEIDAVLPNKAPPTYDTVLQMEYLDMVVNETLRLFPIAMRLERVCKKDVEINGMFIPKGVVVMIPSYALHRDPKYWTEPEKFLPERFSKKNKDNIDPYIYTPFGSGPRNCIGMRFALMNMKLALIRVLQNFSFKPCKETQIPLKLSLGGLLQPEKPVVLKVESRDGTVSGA
# Chain of hERG potassium channels (Q12809 whole entry): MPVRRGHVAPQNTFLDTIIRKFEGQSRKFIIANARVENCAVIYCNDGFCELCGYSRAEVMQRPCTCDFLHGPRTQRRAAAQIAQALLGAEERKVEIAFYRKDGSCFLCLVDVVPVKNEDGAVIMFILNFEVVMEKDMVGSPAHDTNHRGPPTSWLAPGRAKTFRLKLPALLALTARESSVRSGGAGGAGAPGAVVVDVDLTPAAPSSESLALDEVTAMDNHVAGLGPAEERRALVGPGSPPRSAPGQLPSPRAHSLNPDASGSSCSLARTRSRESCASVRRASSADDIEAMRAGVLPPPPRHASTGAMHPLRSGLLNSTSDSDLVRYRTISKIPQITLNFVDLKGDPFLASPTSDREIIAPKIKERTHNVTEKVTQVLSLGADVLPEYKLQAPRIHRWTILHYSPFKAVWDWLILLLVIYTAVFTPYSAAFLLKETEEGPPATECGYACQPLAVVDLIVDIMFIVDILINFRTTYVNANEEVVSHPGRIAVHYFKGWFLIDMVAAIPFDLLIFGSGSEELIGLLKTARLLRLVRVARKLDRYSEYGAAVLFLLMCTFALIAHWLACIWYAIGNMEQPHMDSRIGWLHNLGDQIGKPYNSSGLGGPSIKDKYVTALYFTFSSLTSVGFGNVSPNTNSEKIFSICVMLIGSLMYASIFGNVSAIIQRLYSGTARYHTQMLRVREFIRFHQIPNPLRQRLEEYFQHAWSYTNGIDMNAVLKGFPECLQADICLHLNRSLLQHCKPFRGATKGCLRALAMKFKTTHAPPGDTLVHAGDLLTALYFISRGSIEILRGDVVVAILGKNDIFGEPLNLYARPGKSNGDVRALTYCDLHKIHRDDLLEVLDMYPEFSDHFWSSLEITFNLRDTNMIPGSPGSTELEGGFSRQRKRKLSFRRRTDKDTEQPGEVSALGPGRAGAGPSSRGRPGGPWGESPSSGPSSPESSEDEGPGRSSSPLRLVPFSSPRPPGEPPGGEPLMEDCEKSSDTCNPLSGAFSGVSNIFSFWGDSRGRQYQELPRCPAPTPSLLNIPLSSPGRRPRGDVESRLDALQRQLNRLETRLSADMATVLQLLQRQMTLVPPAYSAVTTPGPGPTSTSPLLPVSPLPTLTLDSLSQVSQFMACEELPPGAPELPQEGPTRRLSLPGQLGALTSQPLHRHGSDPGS
# Chain of CYP2C9 (P11712 whole entry): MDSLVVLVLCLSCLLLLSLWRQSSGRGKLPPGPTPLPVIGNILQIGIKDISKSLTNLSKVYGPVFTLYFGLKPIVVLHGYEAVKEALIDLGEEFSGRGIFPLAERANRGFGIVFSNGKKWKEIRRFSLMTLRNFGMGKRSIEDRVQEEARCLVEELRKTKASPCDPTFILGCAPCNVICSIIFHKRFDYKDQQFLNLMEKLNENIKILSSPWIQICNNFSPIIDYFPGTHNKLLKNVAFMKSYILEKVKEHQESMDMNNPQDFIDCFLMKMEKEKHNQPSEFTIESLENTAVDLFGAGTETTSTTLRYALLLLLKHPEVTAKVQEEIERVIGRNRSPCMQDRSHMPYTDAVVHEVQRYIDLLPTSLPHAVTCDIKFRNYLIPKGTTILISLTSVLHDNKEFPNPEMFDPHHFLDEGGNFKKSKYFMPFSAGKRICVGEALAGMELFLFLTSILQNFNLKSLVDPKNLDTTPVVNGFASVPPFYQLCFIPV
structure (smiles),measurement,setting,value
"Cn1c(Cn2ccc(C(F)(F)F)c(Oc3cc(Cl)cc(C#N)c3)c2=O)n[nH]c1=O [DOR, doravirine, reference compound]",CC50,[1],293240 ± 170 nM
same,EC50,HIV-1 mutant L100I,6.6 ± 1.7 nM
same,EC50,[2],142 ± 57 nM
same,EC50,HIV-1 mutant K103N,42 ± 1.3 nM
same,EC50,WT HIV-1,13 ± 4 nM
same,IC50,WT HIV-1 RT,44 ± 5 nM
same,EC50,HIV-1 mutant E138K,7.5 ± 2.6 nM
same,EC50,HIV-1 mutant Y181C,25 ± 2.3 nM
same,EC50,HIV-1 mutant Y188L,500 ± 150 nM
Cn1c(Cn2ccc(C(F)(F)F)c(Oc3cncc4ccccc34)c2=O)n[nH]c1=O [7u],CC50,[1],277000 ± 10100 nM
same,EC50,HIV-1 mutant L100I,500 ± 220 nM
same,EC50,[2],34000 ± 13000 nM
same,EC50,HIV-1 mutant K103N,3010 ± 1420 nM
same,EC50,WT HIV-1,890 ± 230 nM
same,SI,WT HIV-1,309.52
same,IC50,WT HIV-1 RT,4380 ± 350 nM
same,EC50,HIV-1 mutant E138K,900 ± 290 nM
same,EC50,HIV-1 mutant Y181C,1560 ± 490 nM
same,EC50,HIV-1 mutant Y188L,> 250000 nM
Cn1c(Cn2ccc(C(F)(F)F)c(Oc3cncc(Cl)c3)c2=O)n[nH]c1=O [7a],CC50,[1],> 311000 nM
same,EC50,HIV-1 mutant L100I,930 ± 510 nM
same,EC50,[2],18300 ± 11400 nM
same,EC50,HIV-1 mutant K103N,1220 ± 560 nM
same,EC50,WT HIV-1,550 ± 230 nM
same,SI,WT HIV-1,>563
same,IC50,WT HIV-1 RT,1140 ± 43 nM
same,EC50,HIV-1 mutant E138K,610 ± 40 nM
same,EC50,HIV-1 mutant Y181C,1790 ± 580 nM
same,EC50,HIV-1 mutant Y188L,122000 ± 62100 nM
"Cc1cc(C#N)cc(C)c1Oc1nc(Nc2ccc(C#N)cc2)nc(N)c1Br [ETR, etravirine, reference compound]",CC50,[1],> 4600 nM
same,EC50,HIV-1 mutant L100I,6 ± 4 nM
same,EC50,[2],31 ± 9 nM
same,EC50,HIV-1 mutant K103N,2 nM
same,EC50,WT HIV-1,2.9 ± 2 nM
same,SI,WT HIV-1,>1600
same,EC50,HIV-1 mutant E138K,6 ± 1 nM
same,EC50,HIV-1 mutant Y181C,19 ± 9 nM
same,EC50,HIV-1 mutant Y188L,18 ± 8 nM
Cc1ccncc1Oc1c(C(F)(F)F)ccn(Cc2n[nH]c(=O)n2C)c1=O [7k],CC50,[1],> 328000 nM
same,EC50,WT HIV-1,1530 ± 250 nM
same,SI,WT HIV-1,>214
Cn1c(Cn2ccc(C(F)(F)F)c(Oc3cncc(Br)c3)c2=O)n[nH]c1=O [7e],CC50,[1],> 280000 nM
same,EC50,HIV-1 mutant L100I,680 ± 220 nM
same,EC50,[2],12300 ± 8120 nM
same,EC50,HIV-1 mutant K103N,950 ± 270 nM
same,EC50,WT HIV-1,490 ± 120 nM
same,SI,WT HIV-1,>573
same,IC50,WT HIV-1 RT,740 ± 30 nM
same,EC50,HIV-1 mutant E138K,620 ± 220 nM
same,EC50,HIV-1 mutant Y181C,850 ± 150 nM
same,EC50,HIV-1 mutant Y188L,39000 ± 5330 nM
Cc1cc(Oc2c(C(F)(F)F)ccn(Cc3n[nH]c(=O)n3C)c2=O)c2ccccc2n1 [7z],CC50,[1],233000 ± 32100 nM
same,EC50,WT HIV-1,> 233000 nM
same,SI,WT HIV-1,<1
Cn1c(Cn2ccc(C(F)(F)F)c(Oc3cccc4cnccc34)c2=O)n[nH]c1=O [7w],IC50,CYP2C9,19600 nM
same,IC50,hERG potassium channels,> 40000 nM
same,IC50,CYP2C19,26800 nM
same,EC50,[3],35 to 140 nM
same,CC50,[1],274000 ± 10600 nM
same,EC50,HIV-1 mutant L100I,38 ± 17 nM
same,EC50,[2],140 ± 90 nM
same,IC50,CYP2D6,> 50000 nM
same,EC50,HIV-1 mutant K103N,71 ± 19 nM
same,EC50,WT HIV-1,22 ± 10 nM
same,SI,WT HIV-1,"12,497.73"
same,solubility,"Aqueous solubility; pH 2, aqueous buffer",4470 µg/mL
same,solubility,"Aqueous solubility; pH 7, aqueous buffer",38 µg/mL
same,solubility,"Aqueous solubility; pH 7.4, aqueous buffer",53 µg/mL
same,IC50,WT HIV-1 RT,120 ± 7 nM
same,Pathological damage of six main organs (HE staining),Acute toxicity assay; after 14 days,no obvious pathological damage
same,Behavior and weight,Acute toxicity assay; observed 14 days,normal behavior and weight
same,Mortality,Acute toxicity assay; observed 14 days,did not result in any fatalities
same,EC50,HIV-1 mutant E138K,49 ± 13 nM
same,EC50,HIV-1 mutant Y181C,50 ± 11 nM
same,IC50,CYP1A2,> 50000 nM
same,EC50,HIV-1 mutant Y188L,5350 ± 2150 nM
same,IC50,CYP3A4,> 50000 nM
same,Cmax,"[4]; iv, 1 mg/kg",456 ± 51.1 ng/mL
same,Tmax,"[4]; iv, 1 mg/kg",4.98 min
same,half-life,"[4]; iv, 1 mg/kg",17.4 ± 12.6 min
same,AUC,"[4]; iv, 1 mg/kg, AUC0‒t, 1.0 mg/kg (i.v.)",229 ± 45.3 ng·h/mL
same,AUC,"[4]; iv, 1 mg/kg, AUC0‒∞, 1.0 mg/kg (i.v.)",230 ± 46 ng·h/mL
same,MRT,"[4]; iv, 1 mg/kg, MRT0‒t, 1.0 mg/kg (i.v.)",21.1 ± 2.5 min
same,MRT,"[4]; iv, 1 mg/kg, MRT0‒∞, 1.0 mg/kg (i.v.)",22 ± 28 min
same,Cmax,"[4]; po, 5 mg/kg",2888 ± 9.71 ng/mL
same,Tmax,"[4]; po, 5 mg/kg",25 ± 8.64 min
same,bioavailability,"[4]; po, 5 mg/kg",27.1 ± 0.0219%
same,half-life,"[4]; po, 5 mg/kg",107 ± 17.4 min
same,AUC,"[4]; po, 5 mg/kg, AUC0‒t, 5.0 mg/kg (p.o.)",304 ± 24.5 ng·h/mL
same,AUC,"[4]; po, 5 mg/kg, AUC0‒∞, 5.0 mg/kg (p.o.)",312 ± 25.3 ng·h/mL
same,MRT,"[4]; po, 5 mg/kg, MRT0‒t, 5.0 mg/kg (p.o.)",70.2 ± 9.18 min
same,MRT,"[4]; po, 5 mg/kg, MRT0‒∞, 5.0 mg/kg (p.o.)",85.2 ± 8.4 min
Cn1c(Cn2ccc(C(F)(F)F)c(Oc3cccc4ncccc34)c2=O)n[nH]c1=O [7v],CC50,[1],278000 ± 18600 nM
same,EC50,WT HIV-1,4480 ± 1240 nM
same,SI,WT HIV-1,62.10
Cc1cc(Oc2c(C(F)(F)F)ccn(Cc3n[nH]c(=O)n3C)c2=O)c2cc(F)c(Cl)cc2n1 [7ae],CC50,[1],92900 ± 44000 nM
same,EC50,WT HIV-1,11700 ± 9100 nM
same,SI,WT HIV-1,7.92
Cn1c(Cn2ccc(C(F)(F)F)c(Oc3ccc(Br)nc3)c2=O)n[nH]c1=O [7g],CC50,[1],> 280000 nM
same,EC50,WT HIV-1,197000 ± 58900 nM
same,SI,WT HIV-1,>1
"COc1ccc2c(c1)[C@]13CCCC[C@@H]1[C@H](C2)N(C)CC3 [Dextromethorphan, reference compound]",IC50,CYP2D6,48.2 nM
Cn1c(Cn2ccc(C(F)(F)F)c(Oc3cccc4nccnc34)c2=O)n[nH]c1=O [7y],CC50,[1],220000 ± 35500 nM
same,EC50,WT HIV-1,8070 ± 1410 nM
same,SI,WT HIV-1,27.30
Cc1cncc(Oc2c(C(F)(F)F)ccn(Cc3n[nH]c(=O)n3C)c2=O)c1 [7h],CC50,[1],> 328000 nM
same,EC50,HIV-1 mutant L100I,550 ± 330 nM
same,EC50,[2],16100 ± 7330 nM
same,EC50,HIV-1 mutant K103N,1200 ± 180 nM
same,EC50,WT HIV-1,530 ± 160 nM
same,SI,WT HIV-1,>616
same,IC50,WT HIV-1 RT,1030 ± 140 nM
same,EC50,HIV-1 mutant E138K,770 ± 40 nM
same,EC50,HIV-1 mutant Y181C,1780 ± 100 nM
same,EC50,HIV-1 mutant Y188L,196000 ± 12100 nM
